Data as given in ChEMBL document CHEMBL2150890, “Antioxidant properties of Mannich bases” (Bioorg Med Chem Lett, 2012).
Calls of active or inactive are those of the source. No cut-off for these calls is given here.

Assays:
[1] = test system: Radical scavenging activity; experiment: Antioxidant activity of the compound assessed as DPPH radical scavenging activity; type: functional
How it was run: (§1)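 Scavenging of the DPPH radical read by absorbance at 520 nm. % scavenging = (A_blank − A_sample)/A_blank × 100. Scavenging also followed at 0.5, 1, 2, 4, 6, 12 and 24 h. Three independent experiments, mean ± SD, one-way ANOVA.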

[2] = test system: Radical scavenging activity; experiment: Antioxidant activity of the compound assessed as DPPH radical scavenging activity at 50 uM; type: functional; how it was run: as §1
[3] = Antioxidant activity of the compound in phosphate buffer at pH 6.6 assessed as potassium ferric cyanide ion reducing activity at 6.25 to 100 uM after 20 mins; type: functional; parameters: scale not given: the % may be the effect or the level left
How it was run: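 Ferricyanide reducing power: sample in 0.2 M phosphate buffer, pH 6.6, incubated with 1% w/v potassium ferricyanide at 50 °C for 20 min. Reducing effect expressed relative to vitamin C; three independent experiments, mean ± SD.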

[4] = Antioxidant activity of the compound assessed as phosphate/Mo5 complex formation at 6.25 to 100 uM after 90 mins; type: functional
How it was run: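 Phosphomolybdenum method: compound incubated with 0.6 M H2SO4, 28 mM sodium phosphate and 4 mM ammonium molybdate at 95 °C for 90 min. After cooling to room temperature, absorbance read at 695 nm against a blank. Result expressed as vitamin C equivalent; three independent experiments, mean ± SD.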

[5] = Ratio of alpha-tocopherol IC50 to compound IC50 for antioxidant activity of the compound assessed as DPPH radical scavenging activity
[6] = test system: RAW264.7; experiment: Cytotoxicity against mouse RAW264.7 cells up to 100 uM after 24 hrs by MTT assay; type: cell-based; conditions: raw264.7, 24 h
How it was run: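 RAW 264.7 cells (DMEM, 10% FBS, 2 mM glutamine, penicillin/streptomycin; 37 °C, 5% CO2) seeded at 1 × 10^4 cells/well. After 24 h, treated with a range of compound concentrations for 24 h. MTT (1 mg/mL) added for 4 h, formazan dissolved in DMSO, absorbance read at 540 nm.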

[7] = test system: RAW264.7; experiment: Antioxidant activity in mouse RAW264.7 cells assessed as inhibition of H2O2-induced intracellular ROS formation after 30 mins in dark prior to H2O2 challenge measured after 30 mins post H2O2 challenge by H2DCF-DA based flow cytometry; type: functional, cell-based
How it was run: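 RAW 264.7 cells grown in DMEM/10% FBS at 37 °C, 5% CO2. Loaded with 20 µM H2DCF-DA in HBSS for 30 min, then compound (50 and 100 µM) in HBSS for 30 min at 37 °C in the dark. H2O2 challenge for 30 min, cells scraped and filtered, flow cytometry at 488 nm excitation. Geometric mean fluorescence reported; three independent experiments, mean ± SD.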

IC50 [1] | Structure (SMILES) | Activity [2] | Activity [3] | Activity [4] | Ratio IC50 [5] | Activity [6] | inhibition [7]
36 µM | Oc1ccccc1O [CATECHOL] |  |  |  |  |  | 
 | O=C1O[C@H]([C@@H](O)CO)C(O)=C1O | Active | Active |  |  |  | 
35.1 µM | COc1cc(/C=C/C(=O)CC(=O)/C=C/c2ccc(O)c(OC)c2)ccc1O [CURCUMIN] |  |  |  |  |  | 
 | COc1cc([C@H]2N[C@@H](c3ccc(O)c(OC)c3)[C@H]3CCC[C@H]2C3=O)ccc1O | 80% | 116% | 56.8% |  |  | 
26.1 µM | O=C1[C@@H]2CCC[C@@H]1[C@H](c1ccc(O)c(O)c1)N[C@@H]2c1ccc(O)c(O)c1 | 80% | 163% | 62.3% | 1 | Non-toxic | Dose-dependent effect
59 µM | Cc1c(C)c2c(c(C)c1O)CC[C@@](C)(CCC[C@H](C)CCC[C@H](C)CCCC(C)C)O2 [ALPHA-TOCOPHEROL] | Active |  |  |  |  | 
